This is an account of results in ChEMBL document CHEMBL1138657 (2004).

In assay [1] the test system is Candida parapsilosis. Description: Antifungal activity to inhibit Candida parapsilosis ATCC 22019. The format is functional, Fungi. The settings on record: Lodderomyces parapsilosis.
A further assay deals with U-937. Description: Cytotoxicity to reduce human histolytic lymphoma U937 cells. The format is functional. An outline of the steps: (§1)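 CC50 is the concentration in µM that reduces viability of human histiocytic lymphoma U937 or chronic myeloid leukemia K562 cells by 50%.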
Assay [2] concerns Candida albicans. Description: Antifungal activity to cause 99% reduction of surviving cells range is equal to 1-8. It counts as functional, Fungi.
For assay [3], the system named is Candida parapsilosis. Description: Minimum inhibitory concentration to inhibit Candida parapsilosis ATCC 22019. It counts as functional, Fungi. The following applies: Lodderomyces parapsilosis. An outline of the steps: (§2)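 Broth microdilution per NCCLS document against 20 C. albicans strains. […] MIC is reported in µg/mL as the arithmetic mean ± SD. MIC50 and MIC90 are the MICs at which 50% and 90% of isolates are inhibited. C. parapsilosis ATCC22019 was run as the QC strain.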

For another assay, the system named is K562. Description: Cytotoxicity to reduce chronic myeloid leukemia K 562 cells. It counts as functional. The settings on record: Homo sapiens. In a few lines:
as §1

Assay [4] relates to Candida albicans. Description: Minimum inhibitory concentration to inhibit 90% of the isolates. The format is functional, Fungi. In a few lines:
as §2

Assay [5] relates to Candida albicans. Description: Antifungal activity to cause 99% reduction of surviving cells in 50% isolates. It counts as functional, Fungi.
Assay [6] concerns Candida albicans. Description: Antifungal activity to cause 99% reduction of surviving cells in 90% isolates. The format is functional, Fungi.
In assay [7] the test system is Candida albicans. Kind of assay: Minimum inhibitory concentration to inhibit Candida albicans strain range is equal to 0.5-4. It counts as functional, Fungi. In a few lines:
as §2

Assay [8] deals with Candida albicans. Description: Minimum inhibitory concentration to inhibit 50% of the isolates. The format is functional, Fungi. In a few lines:
as §2

For assay [9], the system named is Candida albicans. Description: Antifungal activity to cause 99% reduction of surviving cells range is equal to 2-16. The format is functional, Fungi.
The subject of assay [10] is Candida albicans. Description: Minimum inhibitory concentration to inhibit Candida albicans strain range is equal to 16-128. The format is functional, Fungi. In a few lines: as §2
In assay [11] the test system is Candida albicans. Kind of assay: Antifungal activity to cause 99% reduction of surviving cells range is equal to 32-128. The format is functional, Fungi.
The test system of assay [12] is Candida albicans. Kind of assay: Minimum inhibitory concentration to inhibit Candida albicans strain range is equal to 8-64. The format is functional, Fungi. In a few lines: as §2
In assay [13] the test system is Candida albicans. Kind of assay: Antifungal activity to cause 99% reduction of surviving cells range is equal to 16-128. The format is functional, Fungi.
The test system of assay [14] is Candida albicans. Description: Minimum inhibitory concentration to inhibit 50% of the isolates.
The test system of assay [15] is Candida albicans. Kind of assay: Minimum inhibitory concentration to inhibit Candida Albicans strain range is equal to 4-64. It counts as functional, Fungi. An outline of the steps: as §2
Assay [16] has as its system Candida albicans. Kind of assay: Antifungal activity to cause 99% reduction of surviving cells range is equal to 64-128. It counts as functional, Fungi.
For assay [17], the system named is Candida albicans. Description: Minimum inhibitory concentration to inhibit Candida albicans strain range is equal to 32-128. The format is functional, Fungi.
In assay [18] the test system is Candida albicans. Kind of assay: Minimum inhibitory concentration to inhibit Candida albicans strain range is equal to 2-16. The format is functional, Fungi.
For assay [19], the system named is Candida albicans. Description: Antifungal activity to cause 99% reduction of surviving cells range is equal to 8-32. The format is functional, Fungi.

The term MFC denotes the smallest concentration meeting the test's criterion for killing the fungus. Low readings indicate more potent killing, high ones less potent killing. What is called CC50 is the concentration that lowers cell viability or growth by half. Low values mean greater toxicity to the cells, high ones lower toxicity to the cells. In general, MIC refers to the lowest concentration found to suppress growth. Read a low MIC as a more susceptible organism. The term MIC90 denotes an inhibitory concentration at the 90% level, which refers to growth in some studies and to a panel of isolates in others. Read a high MIC90 as lower susceptibility. What is called MIC50 is an inhibitory concentration at the 50% level, which refers to growth in some studies and to a panel of isolates in others.

Values after ≈ are worked out from the molar mass of the structure shown.

For `Clc1ccc(C(CCn2ccnc2)Oc2ccc(Cl)cc2Cl)cc1` (stereo not drawn), the values for the MFC against Candida parapsilosis [1] and against Candida albicans [2] were 8 µg/mL (≈ 21 µM) and less than 8 µg/mL, respectively. The figures for the CC50 with U-937 and with K562 were 61 µM and 54 µM, respectively. Further, the MIC was 0.5 µg/mL (≈ 1.31 µM) with Candida parapsilosis [3] and less than 4 µg/mL with Candida albicans [7]. Further, the MIC90 with Candida albicans [4] was 4 µg/mL (≈ 10.5 µM). Also, in the assay on Candida albicans [5], the MFC50 is 4 µg/mL (≈ 10.5 µM). Also, the MFC90 against Candida albicans [6] was 4 µg/mL (≈ 10.5 µM). Also, the MIC50 in the assay on Candida albicans [8] turned out to be 2 µg/mL (≈ 5.24 µM).

As for `Fc1ccc(C(CCn2ccnc2)Oc2ccc(Cl)cc2Cl)cc1` (stereo not drawn), the MFC with Candida parapsilosis [1] was 4 µg/mL (≈ 11 µM); in the assay with Candida albicans [9] it was less than 16 µg/mL. In addition, the CC50 in the assay with U-937 amounted to 43.3 µM; in the assay on K562, 33.5 µM. In addition, the MIC in the assay with Candida parapsilosis [3] was 0.5 µg/mL (≈ 1.37 µM); in the assay on Candida albicans [7], less than 4 µg/mL. Also, the MIC90 with Candida albicans [4] was determined as 4 µg/mL (≈ 11 µM). The MFC50 in the assay on Candida albicans [5] was 8 µg/mL (≈ 21.9 µM). The molecule also yielded an MFC90 in the assay with Candida albicans [6] of 8 µg/mL (≈ 21.9 µM). The same molecule yielded an MIC50 in the assay with Candida albicans [8] of 2 µg/mL (≈ 5.48 µM).

As to `FC(F)(F)c1ccc(OC(CCn2ccnc2)c2ccccc2)cc1` (stereo not drawn), the values for the minimal fungicidal concentration (MFC) against Candida parapsilosis [1] and against Candida albicans [11] were 16 µg/mL (≈ 46.2 µM) and less than 128 µg/mL, respectively. The results for the CC50 with U-937 and in the assay on K562 were 86 µM and 71 µM, respectively. Further, the figures for the MIC with Candida parapsilosis [3] and with Candida albicans [10] were 4 µg/mL (≈ 11.5 µM) and less than 128 µg/mL, respectively. This molecule also gave an MIC90 with Candida albicans [4] of 128 µg/mL (≈ 370 µM). The molecule also had an MFC50 against Candida albicans [5] of 64 µg/mL (≈ 185 µM). Moreover, the MFC90 in the assay on Candida albicans [6] turned out to be 128 µg/mL (≈ 370 µM). The MIC50 against Candida albicans [8] worked out at 64 µg/mL (≈ 185 µM).

`O=[N+]([O-])c1ccc(OC(CCn2ccnc2)c2ccccc2)cc1` (stereo not drawn): the minimum fungicidal concentration (MFC) in the assay with Candida parapsilosis [1] is 32 µg/mL (≈ 99 µM); with Candida albicans [13], less than 128 µg/mL. Further, the minimum inhibitory concentration (MIC) against Candida parapsilosis [1] is 4 µg/mL (≈ 12.4 µM); against Candida albicans [12], less than 64 µg/mL. For the same molecule, the results for the CC50 in the assay on U-937 and in the assay with K562 were 97.2 µM and 102 µM, respectively. In the assay with Candida albicans [4], this molecule yielded an MIC90 of 32 µg/mL (≈ 99 µM). Besides, the MFC50 in the assay with Candida albicans [5] came to 32 µg/mL (≈ 99 µM). The molecule further displayed an MFC90 in the assay on Candida albicans [6] greater than 128 µg/mL. Moreover, the MIC50 against Candida albicans [8] was found to be 32 µg/mL (≈ 99 µM).

With `Fc1ccc(OC(CCn2ccnc2)c2ccccc2)c(F)c1` (stereo not drawn), the MFC against Candida parapsilosis [1] is 32 µg/mL (≈ 102 µM); in the assay on Candida albicans [11] it was less than 128 µg/mL. Also, the figures for the 50% cytotoxic concentration (CC50) in the assay on U-937 and in the assay with K562 were 219 µM and 298 µM, respectively. This molecule also had an MIC50 in the assay with Candida albicans [14] of 32 µg/mL (≈ 102 µM). Also, the MIC against Candida albicans [15] was less than 64 µg/mL; in the assay on Candida parapsilosis [3], 8 µg/mL (≈ 25.5 µM). For the same molecule, the MIC90 against Candida albicans [4] is 64 µg/mL (≈ 204 µM). For the same molecule, the MFC50 in the assay on Candida albicans [5] stood at 64 µg/mL (≈ 204 µM). The molecule further gave an MFC90 against Candida albicans [6] of 128 µg/mL (≈ 407 µM).

As to `CNCCC(Oc1ccc(C(F)(F)F)cc1)c1ccccc1` (stereo not drawn) [FLUOXETINE], the MFC in the assay with Candida parapsilosis [1] was 64 µg/mL (≈ 207 µM); against Candida albicans [16], less than 128 µg/mL. The values for the CC50 with U-937 and in the assay on K562 were 33.3 µM and 25 µM, respectively. The MIC was 8 µg/mL (≈ 25.9 µM) in the assay with Candida parapsilosis [3] and less than 128 µg/mL in the assay with Candida albicans [17]. The molecule also showed an MIC90 against Candida albicans [4] of 128 µg/mL (≈ 414 µM). This molecule also displayed an MIC50 in the assay on Candida albicans [8] of 64 µg/mL (≈ 207 µM).

As to `CC(=O)N1CCN(c2ccc(OC[C@H]3CO[C@](Cn4ccnc4)(c4ccc(Cl)cc4Cl)O3)cc2)CC1` [KETOCONAZOLE], the MFC was 0.5 µg/mL (≈ 0.941 µM) in the assay on Candida parapsilosis [1] and less than 32 µg/mL against Candida albicans [19]. Moreover, the CC50 in the assay with U-937 is 70 µM; in the assay on K562 it was 61.7 µM. Besides, the minimal inhibitory concentration (MIC) against Candida parapsilosis [3] was 0.06 µg/mL (≈ 0.113 µM); with Candida albicans [18], less than 16 µg/mL. The MIC90 against Candida albicans [4] came to 8 µg/mL (≈ 15.1 µM). This molecule had an MFC50 against Candida albicans [5] of 16 µg/mL (≈ 30.1 µM). Also, the MFC90 in the assay with Candida albicans [6] was 32 µg/mL (≈ 60.2 µM). In addition, in the assay with Candida albicans [8], the MIC50 is 4 µg/mL (≈ 7.53 µM).
